Shown are actives, neighbours in structure and some others; about 2.2% of the full set was active somewhere.
hK5 inh: human KLK5 protease inhibitors, primary screen, biochemical, 1536-well. Kallikrein-5 (Homo sapiens), Q9Y337. recombinant hK5, fluorogenic AMC substrate cleavage. inhibition, % at 5 µM. 210,000 compounds, 0.59% hits;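 active means inhibition of 40% or more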;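 further: 0% = enzyme controls without compound and 100% = no-enzyme blanks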
FXIIa inh 1536: human FXIIa protease inhibitors, primary screen, biochemical, 1536-well. 220,000 compounds, 0.3% hits. AID 800, 2007. inhibition, % at 5 µM. Coagulation factor XII (Homo sapiens), P00748. purified FXIIa, Boc-QGR-AMC fluorogenic substrate, 2 h; in the data active means inhibition above about 40%;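 further: 0% = enzyme with no compound and 100% = blank without enzyme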
Target sequence (P00748 20-372 limits assumed): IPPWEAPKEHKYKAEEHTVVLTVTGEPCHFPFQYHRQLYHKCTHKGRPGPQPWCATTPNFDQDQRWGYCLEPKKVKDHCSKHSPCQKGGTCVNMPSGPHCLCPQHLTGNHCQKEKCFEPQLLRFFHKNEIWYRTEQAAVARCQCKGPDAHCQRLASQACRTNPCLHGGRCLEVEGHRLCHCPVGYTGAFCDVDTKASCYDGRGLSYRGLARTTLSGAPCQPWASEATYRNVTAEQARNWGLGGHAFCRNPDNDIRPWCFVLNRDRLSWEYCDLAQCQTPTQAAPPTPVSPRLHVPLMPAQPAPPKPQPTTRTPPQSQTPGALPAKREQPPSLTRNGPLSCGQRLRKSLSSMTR
Target sequence (P00748 373-615 limits assumed): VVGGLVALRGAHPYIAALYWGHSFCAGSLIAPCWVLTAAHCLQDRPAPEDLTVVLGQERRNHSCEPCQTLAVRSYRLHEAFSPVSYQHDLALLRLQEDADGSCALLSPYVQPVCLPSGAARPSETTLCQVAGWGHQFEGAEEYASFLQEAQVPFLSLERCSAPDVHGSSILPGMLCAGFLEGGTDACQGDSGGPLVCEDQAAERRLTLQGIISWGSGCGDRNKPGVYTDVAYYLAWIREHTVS
Wee1 stabilizer: Wee1 degradation inhibitors, primary screen, cell-based, HeLa, Wee1K328M-luciferase, luminescence; HeLa Luc-Wee1K328M stability; 100% = proteasome inhibitor MG132 effect; reporter increase, % at 5 µM; 220,000 compounds, 1.2% hits; AID 1321, 2008;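 active means activation above the mean of all tested compounds plus 3 SD, set per screening run, cut at about 8.8% in these data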;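 further: cells exposed to compound for 20 h before luminescence read; 0% = DMSO alone and 100% = MG132 at 30 µM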
Thrombin inh: human alpha-thrombin inhibitors, primary screen, counter-screen for coagulation protease inhibitor project, biochemical, 1536-well, fluorogenic AMC substrate | Boc-VPR-AMC fluorogenic substrate cleavage | 220,000 compounds, 0.26% hits | inhibition, % at 5 µM | AID 1046, 2008;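 active means inhibition at or above 40%; inactive means inhibition below 40%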;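 further: 0% = enzyme with no compound and 100% = wells without enzyme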
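Test system: human alpha-thrombin; medium: pH 7.5 Tris-saline with Tween 20; times: reaction at room temperature; signal: AMC fluorescence at 355 nm excitation and 460 nm emission; also added: Boc-VPR-AMC substrate, 15 µM final; dosing: one concentration per compound, 5 µM, with 0.2% DMSO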
FXIa inh: human FXIa protease inhibitors, primary screen, biochemical, 1536-well | Coagulation factor XI (Homo sapiens), P03951 | purified FXIa, Boc-Glu-Ala-Arg-AMC fluorogenic substrate | inhibition, % at 5 µM | 220,000 compounds, 0.14% hits;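 active means inhibition of at least 40%; inactive means inhibition below 40%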;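 further: fluorescence of freed AMC excited at 355 nm; 0% = enzyme without compound and 100% = no enzyme blank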
Wee1 degr conf: Wee1 degradation inhibitors, confirmation, cell-based, HeLa, Wee1K328M-luciferase, luminescence, triplicate; shares compounds with Wee1 stabilizer; HeLa Luc-Wee1K328M degradation; vehicle 0%, proteasome-blocked wells 100%; activation, % at 5 µM; 1,100 compounds, 4% hits; in the data active means activation above about 8.9%
Numbers without * were called inactive; . = no result given.

SMILES	hK5 inh	FXIIa inh 1536	Wee1 stabilizer	Thrombin inh	FXIa inh	Wee1 degr conf
COc1ccc(CNS(=O)(=O)NCc2ccc(C)cc2)cc1OC	-1.6	8.8	2.4	-1.8	-2.0	.
O=C(CCC1CCCC1)N1CCC(N2CCCCCC2)CC1	-6.7	2.3	11.9*	-2.6	-6.4	3.0
O=C(COC(=O)c1cc2ccccc2oc1=O)Nc1ccc(F)cc1F	13.2	-1.9	0.6	-9.8	-5.1	.
O=C(NCC1CCCO1)c1csc(Nc2cccc3ccccc23)n1 (stereo not given)	-0.3	0.6	2.8	-4.6	-6.0	.
CSc1nc2ccc(NC(=O)c3cc4ccccc4o3)cc2s1	-11.6	9.6	6.2	-15.5	-3.2	.
CCOC(=O)c1cnc2ccc(OCC)cc2c1NCc1ccccc1OC	-20.8	10.2	2.8	0.3	2.1	.
O=C(CCS(=O)(=O)c1ccccc1)Nc1ccc(N2CCOCC2)cc1	-1.5	5.2	11.4*	-1.3	-13.9	-2.3
COc1cccc2cc(-c3cn4cccc(C)c4n3)c(=O)oc12	.	.	1.5	.	.	.
O=C(O)CC(NC(=O)Cc1ccccc1)c1cc([N+](=O)[O-])ccc1Cl (stereo not given)	-6.8	5.7	-2.5	4.9	-1.4	.
CCOC(=O)N1CCC(NC(=O)C2=CCN(S(=O)(=O)c3ccc(OC)cc3)CC2)CC1	-2.0	6.3	-0.3	-1.6	-2.6	.
C/C=C/C=C/C(=O)Nc1nccs1	-1.7	16.0	11.4*	2.5	11.9	1.8
Cc1ccccc1NC(=O)c1cc(C(=O)c2cc(Cl)ccc2O)cn(-c2ccccc2C)c1=O	-10.4	9.7	13.9*	-5.6	0.3	0.1
Cc1ccc(C2CC(c3ccc(Cl)cc3)n3nc(N)nc3N2)cc1 (stereo not given)	-3.5	3.7	1.5	-0.3	7.6	.
CN1CCN(C(=O)CN(c2ccccc2)S(=O)(=O)N(C)C)CC1	.	11.2	10.9*	-3.2	2.3	-0.8
Cc1ccc(O)c(C(CC(=O)NCc2ccco2)c2ccccc2)c1 (stereo not given)	-0.8	5.3	11.3*	-8.2	-1.4	1.7
O=C(CSc1nc2ccccc2s1)N1CCOCC1	-10.9	21.0	0.0	-4.2	4.2	.
Cc1ccc(S(=O)(=O)NCC2CCC(C(=O)NCc3cccs3)CC2)cc1 (stereo not given)	-0.4	5.0	-0.7	2.1	-2.7	.
O=C(NCCCN1CCCC1)C1CCN(C(=O)c2cc3sccc3n2Cc2ccc(F)cc2)CC1	0.0	35.6	1.3	4.6	25.7	.
Cc1cc(C(=O)Nc2ncn[nH]2)ccc1[N+](=O)[O-]	-13.1	10.0	5.0	-0.9	11.1	.
CNC(=S)NCc1ccc2[nH]c3c(c2c1)CCCC3	-4.4	8.7	11.3*	3.8	-1.0	-0.1
CCCCN1C(=O)NC(NC(=O)c2ccco2)(C(F)(F)F)C1=O (stereo not given)	8.2	10.2	17.3*	-5.3	-3.3	2.1
Cc1ccsc1/C=C(\C#N)C(=O)NC1CCS(=O)(=O)C1 (stereo not given)	-4.1	4.5	12.2*	-2.4	3.0	3.3
Nc1c2c(nc3sc4c(c13)CCCC4)-c1ccccc1CC2	2.6	8.0	18.0*	-5.5	3.3	1.2
O=C(CNCc1ccc(Cl)cc1)Nc1ccc2c(c1)OCCO2	0.8	9.8	0.4	-1.8	0.4	.
Cc1cc(C)n(CCOc2ccc(Cl)cc2Cl)n1	-16.6	12.6	11.1*	-2.3	8.8	-1.8
SMILES	hK5 inh	FXIIa inh 1536	Wee1 stabilizer	Thrombin inh	FXIa inh	Wee1 degr conf
FC(F)(F)c1cc(N2CCNCC2)c2ccccc2n1	-9.1	-2.1	-2.6	-4.0	-6.7	.
O=C(CCn1c(=O)oc2ccccc21)NCCC1=CCCCC1	1.8	2.1	17.3*	-2.1	0.1	-1.0
Cc1ccccc1OC1C(=O)N(Cc2ccc3c(c2)OCO3)C1c1sccc1C (stereo not given)	3.1	1.7	-0.3	3.1	6.1	.
Cc1cc(C)n(C(=O)COc2ccc(Cl)cc2Cl)n1	-4.1	7.9	-2.2	5.8	3.2	.
CSCC[C@H](NC(=O)Nc1cccc(Br)c1)C(=O)O	3.4	10.6	2.7	4.9	1.0	.
O=C1/C(=C/N(C(=O)c2ccco2)c2ccc(Br)cc2)Sc2ccccc21	-8.9	0.8	-0.1	4.4	-2.0	.
Cc1ccc(C2NC(=O)Cc3ccccc32)cc1 (stereo not given)	11.8	-2.2	13.5*	-4.1	-12.2	1.2
COc1ccc(Cl)cc1S(=O)(=O)NCc1cccs1	8.9	14.9	5.8	2.8	1.5	.
O=C(NCCSc1ccccc1)c1ccc(CN2CCOCC2)cc1	2.5	7.9	15.4*	-2.0	1.1	6.4
O=C1CCc2cc(S(=O)(=O)NC(Cc3ccccc3)C(=O)NC3CCCCC3)ccc2N1 (stereo not given)	14.8	0.5	28.2*	0.5	-3.6	-0.5
COCC(=O)Nc1c(C(=O)Nc2ccc3c(c2)OCCO3)oc2ccccc12	-2.4	4.3	11.8*	1.1	0.5	7.5
CCn1cc(C(=O)OCC(=O)N2C(C)CCCC2C)c(=O)c2ccc(C)nc21 (stereo not given)	-1.2	4.2	11.3*	-1.4	-3.6	-0.3
O=C(/C=C/c1ccc(Cl)cc1)Nc1nccs1	-0.1	6.8	13.0*	-2.6	-2.0	0.0
Cc1c(C)n(CC(O)CN2CCCCCC2)c2ccccc12 (stereo not given)	11.8	-11.1	-1.5	-2.1	-5.6	.
C/C=C/c1cc(CN2CCN(c3ccccc3)CC2)c(O)c(OC)c1	0.5	13.1	11.0*	-3.3	5.3	-5.5
CN(C)S(=O)(=O)N(CC(=O)N1CCOCC1)c1ccccc1	-5.0	21.3	-0.7	1.3	-3.1	.
Clc1cccc(Cl)c1-c1nnc2cccc(Cl)n12	-10.9	15.4	11.9*	3.3	7.4	-0.9
Cc1ccc2c3c(c(SCC(=O)Nc4nonc4C)nc2c1)CCCC3	-16.7	9.8	12.8*	0.1	9.1	1.8
COc1ccc(/C=C/C2=CCN(Cc3ccc(OC)cc3)CC2)cc1	-5.0	5.2	1.7	9.5	-3.0	.
CCCCNCCCOc1cccc(Cl)c1Cl	-5.1	10.9	11.2*	-1.5	4.4	2.1
CSc1cccc(NC(=S)N2CCCN(Cc3ccc(F)cc3)C2)c1	-2.2	2.4	-0.6	0.3	-6.3	.

High-throughput results from PubChem.
